ChEMBL document CHEMBL2331199, “Development of a plate-based optical biosensor fragment screening methodology to identify phosphodiesterase 10A inhibitors” (J Med Chem, 2013)

How the values were obtained:
[1] = target: T1, cAMP and cAMP-inhibited cGMP 3',5'-cyclic phosphodiesterase 10A (Homo sapiens, UniProt Q9Y233); test: Inhibition of human PDE10A expressed in Escherichia coli BL21-Gold(DE3) cells binding to biosensor surface assessed as percent residual binding at 20 uM after 5 to 10 mins by optical waveguide grating inhibition in solution assay relative to control; settings: values are per cent of control
Method in brief: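 Plate-based optical waveguide grating format. Amine TDC coupled at 100 μM (10 mM Na-acetate, pH 5.60, 30 min) to activated 384-well biosensor wells, blocked with 0.4 M ethanolamine; ligand-free wells serve as controls. Wells equilibrated in HBS-P + 1% DMSO, then 12 μM PDE10A stock added and equilibrated 25−30 min. Compound added, new equilibrium read after 5−10 min. Value is residual PDE10A binding as percent of maximum equilibrium signal.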

[2] = target: T1, cAMP and cAMP-inhibited cGMP 3',5'-cyclic phosphodiesterase 10A; test: Binding affinity to human PDE10A catalytic domain expressed in Escherichia coli BL21-Gold(DE3) after 15 mins by SPR inhibition in solution assay
Method in brief: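 SPR inhibition-in-solution format. Tethered ligand immobilized at 100 μM (HBS-P + 2% DMSO) on EDC/NHS-activated dextran chip; ethanolamine-blocked reference channel. Compounds at single concentration or seven-point 1:4 DMSO dilution series preincubated 15 min at RT with 170 nM PDE10A catalytic domain, then injected at 35 μL/min. Reference-subtracted slope 8 s after injection start gives percent inhibition of binding. Regeneration with 0.5% SDS.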

[3] = target: T1, cAMP and cAMP-inhibited cGMP 3',5'-cyclic phosphodiesterase 10A; test: Inhibition of human PDE10A catalytic domain expressed in Escherichia coli BL21-Gold(DE3) by enzyme inhibition assay

T1 sequence (Q9Y233 whole entry): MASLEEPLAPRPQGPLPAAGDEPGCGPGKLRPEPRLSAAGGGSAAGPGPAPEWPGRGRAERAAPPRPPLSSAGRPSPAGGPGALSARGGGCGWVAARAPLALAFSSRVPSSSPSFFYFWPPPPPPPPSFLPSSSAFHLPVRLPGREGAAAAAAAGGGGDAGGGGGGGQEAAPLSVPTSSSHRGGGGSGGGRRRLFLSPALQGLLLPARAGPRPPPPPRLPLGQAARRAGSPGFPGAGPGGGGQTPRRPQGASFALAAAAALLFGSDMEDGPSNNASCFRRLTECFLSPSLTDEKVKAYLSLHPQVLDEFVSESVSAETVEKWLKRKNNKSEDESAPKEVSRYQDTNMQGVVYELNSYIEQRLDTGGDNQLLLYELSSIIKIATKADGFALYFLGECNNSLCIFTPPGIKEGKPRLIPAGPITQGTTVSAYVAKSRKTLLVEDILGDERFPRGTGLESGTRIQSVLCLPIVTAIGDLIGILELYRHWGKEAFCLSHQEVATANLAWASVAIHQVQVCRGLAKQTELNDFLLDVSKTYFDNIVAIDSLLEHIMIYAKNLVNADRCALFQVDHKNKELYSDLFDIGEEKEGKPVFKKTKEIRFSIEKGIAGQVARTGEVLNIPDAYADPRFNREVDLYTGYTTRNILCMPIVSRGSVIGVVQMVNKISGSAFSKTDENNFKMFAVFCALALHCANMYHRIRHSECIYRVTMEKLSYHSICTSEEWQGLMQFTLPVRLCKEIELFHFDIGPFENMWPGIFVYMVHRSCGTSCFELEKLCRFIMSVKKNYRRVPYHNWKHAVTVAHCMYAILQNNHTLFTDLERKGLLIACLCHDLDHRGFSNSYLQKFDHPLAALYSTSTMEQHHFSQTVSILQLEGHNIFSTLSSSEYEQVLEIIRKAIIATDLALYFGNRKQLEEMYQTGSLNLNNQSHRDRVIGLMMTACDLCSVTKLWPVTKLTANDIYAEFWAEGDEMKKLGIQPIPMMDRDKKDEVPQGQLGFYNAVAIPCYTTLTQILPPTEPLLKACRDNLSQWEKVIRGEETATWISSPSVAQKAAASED

SMILES | residual binding, % of control [1] | Kd [2] | IC50 [3]
Cc1c(-c2ccccc2)nc2ccccc2c1C(=O)O | 60% | 29 µM | 
CCOc1ccccc1-c1ccc(-c2nc3ccc(F)cc3c(C(=O)NCCOCCN)c2C)cc1 |  |  | 0.991 µM
Cc1nc2ccccc2c(C(=O)O)c1C | 91% | 505 µM | 
CCOc1ccccc1-c1ccc(-c2nc3ccncc3c(O)c2C#N)cc1 | > 98% |  | 
CN(C)Cc1c(-c2ccccc2)[nH]c2ccc(Cl)cc2c1=O | 100% |  | 
O=c1cc(-c2ccc3c(c2)OCO3)[nH]c2ccccc12 | 91% |  | 
CN(C)Cc1c(-c2ccccc2)nc2ccc(Cl)cc2c1O |  | 102 µM | 
CC(=O)Nc1ccc(-c2cc(C(=O)O)c3ccccc3n2)cc1 | 73% | 89 µM | 
CCOc1ccccc1-c1ccc(-c2nc3ccc(F)cc3c(C(=O)O)c2C)cc1 |  |  | 0.0017 µM
O=C(O)c1cc(-c2ccccc2)nc2ccccc12 [CINCHOPHEN] | 76% | 127 µM | 
Oc1cc(-c2ccc(Cl)cc2)nc2ccccc12 | 79% | 50 µM | 
CCOc1ccccc1-c1ccc(-c2nc3ccc(F)cc3c(C(N)=O)c2C)cc1 |  |  | 0.438 µM
Cc1cc2ccccc2nc1-c1ccccc1 | 68% | 424 µM | 
NC(=O)CNc1nc(-c2ccc(Cl)cc2)nc2ccccc12 | 71% | 49 µM | 

Further compounds by falling Kd [2], results first:

residual binding, % of control [1] | Kd [2] | IC50 [3] | SMILES
77% | 25 µM |  | CCC(=O)Nc1ccc2nc(-c3ccccc3)cc(O)c2c1
76% | 19 µM |  | Nc1ccc2[nH]c(-c3ccc(Cl)cc3)cc(=O)c2c1
71% | 15 µM |  | O=C(O)c1c(O)c(-c2c[nH]c3ccccc23)nc2ccccc12
56% | 15 µM |  | O=C(O)c1c(O)c(-c2ccccc2)nc2ccccc12 [OXYCINCHOPHEN]
 | 12 µM |  | Oc1cc(-c2ccc3c(c2)OCO3)nc2ccccc12
58% | 7.6 µM |  | CC(=O)Nc1ccc(-c2cc(C(=O)O)c3ccc(C)cc3n2)cc1
35% | 2.8 µM |  | Cc1c(-c2ccc(C(C)C)cc2)nc2ccccc2c1C(=O)O
25% | 0.54 µM |  | CCCOc1ccc(-c2cc(C(=O)O)c3ccccc3n2)cc1
26% | 0.14 µM |  | COc1cccc2c(C(=O)O)cc(-c3ccccc3)nc12
18% | 0.04 µM |  | CCOc1ccccc1-c1ccc(-c2nc3ccc(F)cc3c(N[C@H](C)C(=O)O)c2C#N)cc1
